Measured values: ChEMBL document CHEMBL4311948, “Exploring the Natural Piericidins as Anti-Renal Cell Carcinoma Agents Targeting Peroxiredoxin 1” (J Med Chem, 2019)
Calls of active or inactive are those of the source. The calls are words filed in the database; no cut-off is given here.

Experiments:
HK-2 = test: Cytotoxicity against human HK2 cells assessed as reduction in cell viability measured after 72 hrs by CCK8 assay; format: cell-based; conditions: HK-2, 72 h
In short: (§1)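 Cells were grown in 10% FBS medium: MEM for ACHN, RPMI1640 for OS-RC-2 and 786-O, DMEM for HK-2. They were seeded at 400–800 cells/well in 384-well plates and treated with a range of compound concentrations or solvent control, with sorafenib as positive control. After 72 h, CCK-8 absorbance was read at 450 nm in triplicate, and IC50 was taken from dose-response curves.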

786-0 = test: Cytotoxicity against human 786-O cells assessed as reduction in cell viability measured after 72 hrs by CCK8 assay; format: functional, cell-based; conditions: 786-0, 72 h; in short: as §1
ACHN [1] = test: Down regulation of EGFR mRNA expression in human ACHN cells at 25 to 50 nM measured after 24 hrs by qRT-PCR analysis; format: functional, cell-based
Mus musculus [2] = test: Up regulation of PRDX1 expression in human ACHN cells xenografted Balb/c nu/nu mouse at 0.8 mg/kg, ip administered once daily for 21 days measured post-last dose by immunoblot analysis; format: functional, organism-based
In short: (§2)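 Male athymic Balb/c nu/nu mice, four weeks old, acclimatised 1 week. 10^7 ACHN cells in 0.2 mL PBS injected into the right flank. At about 150 mm3, mice randomised into PBS control or 0.8 mg/kg groups, dosed ip daily for three weeks. Tumours measured by caliper (volume = 0.5 × L × W²) with body weight recorded. Endpoint tumour weight, sections stained by H&E and TUNEL. Tissue lysed for immunoblot.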

ACHN [3] = test: Down regulation of SLC2A1 mRNA expression in human ACHN cells at 25 to 50 nM measured after 24 hrs by qRT-PCR analysis; format: functional, cell-based
[4] = Toxicity in Balb/c nu/nu mouse xenografted with human ACHN cells assessed as decrease in body weight at 0.8 mg/kg, ip administered once daily for 21 days; format: organism-based; conditions: in vivo, 504 h; in short: as §2
[5] = target: T1, Peroxiredoxin-1 (Homo sapiens) (UniProt Q06830); test: Activation of PRDX1 in human ACHN cells assessed as reduction in reactive oxygen species level at 25 to 50 nM measured after 24 hrs by Cell-rox reagent-based flow cytometry
T1 sequence (whole entry): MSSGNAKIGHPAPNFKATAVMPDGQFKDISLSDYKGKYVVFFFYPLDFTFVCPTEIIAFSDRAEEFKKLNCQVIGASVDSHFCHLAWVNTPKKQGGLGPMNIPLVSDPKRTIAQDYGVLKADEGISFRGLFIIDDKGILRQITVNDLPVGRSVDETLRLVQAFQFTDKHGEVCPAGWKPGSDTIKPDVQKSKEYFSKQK
In short: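 ACHN cells grown 24 h in MEM + 10% FBS, reseeded at 2 × 10^4 cells/well and exposed to 0, 25 or 50 nM for 24 h. Harvested cells loaded with CellROX oxidative stress reagent 5 μM, 30 min at 37 °C in the dark, then read by flow cytometry. shPRDX1 line: stable knockdown selected with puromycin (1 μg/mL) before dosing. Mean ± SD.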

ACHN [6] = test: Cytotoxicity against human ACHN cells harboring shPRDX1 gene assessed as reduction in cell viability measured after 72 hrs by CCK8 assay; format: functional, cell-based
In short: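 Transfectants were selected with puromycin (1 μg/mL), and knockdown was confirmed by immunoblot. Viability was read by CCK-8 after 72 h of compound exposure in 384-well plates at 400–800 cells/well in MEM with 10% FBS, and IC50 was taken from dose-response curves.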

ACHN [7] = test: Down regulation of MET mRNA expression in human ACHN cells at 25 to 50 nM measured after 24 hrs by qRT-PCR analysis; format: functional, cell-based
ACHN [8] = test: Cytotoxicity against human ACHN cells assessed as reduction in cell viability measured after 72 hrs by CCK8 assay; format: functional, cell-based; in short: as §1
ACHN [9] = test: Down regulation of LDHA mRNA expression in human ACHN cells at 25 to 50 nM measured after 24 hrs by qRT-PCR analysis; format: functional, cell-based
OS-RC-2 = test: Cytotoxicity against human OS-RC2 cells assessed as reduction in cell viability measured after 72 hrs by CCK8 assay; format: functional, cell-based; conditions: OS-RC-2, 72 h; in short: as §1
ACHN [10] = test: Down regulation of ETS1 mRNA expression in human ACHN cells at 25 to 50 nM measured after 24 hrs by qRT-PCR analysis; format: functional, cell-based
ACHN [11] = test: Up regulation of nuclear PRDX1 expression in human ACHN cells at 25 to 50 nM measured after 24 hrs by immunoblot analysis; format: functional, cell-based
In short: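 ACHN cells treated 24 h with 25 or 50 nM, then nuclear and cytosolic extracts prepared. Lysis in RIPA buffer, BCA quantitation, 30–50 μg protein resolved on 10% or 12% gels. Blotted with anti-PRDX1 (1:1000) and β-actin (1:3000), band ratio PRDX1/β-actin reported as fold change. Mean ± SD.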

ACHN [12] = test: Antitumor activity against human ACHN cells xenografted in Balb/c nu/nu mouse assessed as tumor growth inhibition at 0.8 mg/kg, ip administered once daily for 21 days measured post-last dose by H and E staining-based assay; format: functional, organism-based; in short: as §2
Peroxiredoxin-1 = target: T2, Peroxiredoxin-1 (Homo sapiens, UniProt Q06830); test: Binding affinity to full-length human PRDX1 by surface plasmon resonance analysis
T2 sequence (Q06830 whole entry): T1 sequence (whole entry)
In short: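 Full-length human PRDX1 immobilised on a CM5 chip (Biacore T100). Analyte concentration series diluted in 10 mM Hepes pH 7.4, injected over the protein surface and a protein-free reference surface in a single step.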

Mus musculus [13] = test: Up regulation of PRDX1 mRNA expression in human ACHN cells xenografted Balb/c nu/nu mouse at 0.8 mg/kg, ip administered once daily for 21 days measured post-last dose by qRT-PCR analysis; format: functional, organism-based
ACHN [14] = test: Down regulation of SOD2 mRNA expression in human ACHN cells at 25 to 50 nM measured after 24 hrs by qRT-PCR analysis; format: functional, cell-based
ACHN [15] = test: Antitumor activity against human ACHN cells xenografted in Balb/c nu/nu mouse assessed as tumor growth inhibition at 0.8 mg/kg, ip administered once daily for 21 days measured post-last dose by TUNEL staining-based assay; format: functional, organism-based; in short: as §2
ACHN [16] = test: Up regulation of PRDX1 mRNA expression in human ACHN cells at 25 to 50 nM measured after 24 hrs by qRT-PCR analysis; format: functional, cell-based
ACHN [17] = test: Down regulation of HIF1A mRNA expression in human ACHN cells at 25 to 50 nM measured after 24 hrs by qRT-PCR analysis; format: functional, cell-based
[18] = target: T1, Peroxiredoxin-1 (Homo sapiens); test: Induction of PRDX1 nuclear translocation in human ACHN cells at 25 to 50 nM measured after 24 hrs by DAPI staining-based microscopic analysis; format: cell-based
In short: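 ACHN cells exposed 24 h to 25 or 50 nM, fixed in 4% paraformaldehyde 10 min and permeabilised with 0.5% Triton X-100. Blocked with 10% FBS, 4 °C, 12 h. Stained with anti-PRDX1 overnight, FITC secondary 2 h RT, DAPI nuclear counterstain. Confocal imaging scored mean fluorescence intensity (n = 9).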

ACHN [19] = test: Down regulation of HK2 mRNA expression in human ACHN cells at 25 to 50 nM measured after 24 hrs by qRT-PCR analysis; format: functional, cell-based
ACHN [20] = test: Antitumor activity against human ACHN cells xenografted in Balb/c nu/nu mouse assessed as tumor weight at 0.8 mg/kg, ip administered once daily for 21 days measured post-last dose by caliper method (reference value: 0.55 +/- 0.13 g); format: functional; in short: as §2
ACHN [21] = test: Selectivity ratio of IC50 for cytotoxicity against human ACHN cells harboring shPRDX1 gene to IC50 for Cytotoxicity against human ACHN cells; format: functional
[22] = Toxicity in Balb/c nu/nu mouse xenografted with human ACHN cells assessed as effect on survival at 0.8 mg/kg, ip administered once daily for 21 days; format: organism-based; conditions: in vivo, 504 h; in short: as §2
[23] = Toxicity in Balb/c nu/nu mouse xenografted with human ACHN cells assessed as effect on survival at 50 mg/kg, ip administered once daily for 21 days; format: organism-based; conditions: in vivo, 504 h
In short: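 Nude mice (Balb/c nu/nu) bearing ACHN flank xenografts received sorafenib tosylate 50 mg/kg, given as a 10× stock in Cremophor EL diluted in PBS. Treatment alongside PBS control for three weeks. Survival and body weight monitored.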

[24] = Toxicity in Balb/c nu/nu mouse xenografted with human ACHN cells assessed as decrease in body weight at 50 mg/kg, ip administered once daily for 21 days; conditions: in vivo, 504 h
ACHN [25] = test: Antitumor activity against human ACHN cells xenografted in Balb/c nu/nu mouse assessed as tumor weight at 50 mg/kg, ip administered once daily for 21 days measured post-last dose by caliper method (reference value: 0.55 +/- 0.13 g); format: functional

## C/C=C(\C)[C@H](O[C@@H]1O[C@H](CO)[C@@H](O)[C@H](O)[C@H]1O)[C@H](C)/C=C(C)/C=C/C/C(C)=C/Cc1nc(OC)c(OC)c(O)c1C
HK-2
  IC50: > 100 µM
786-0
  IC50: > 100 µM
ACHN [1]
  Activity: Active
Mus musculus [2]
  Activity: Active
ACHN [3]
  Activity: Active
[4]
  Activity: Non-Toxic
[5]
  Activity: Active
ACHN [6]; Homo sapiens, ACHN, 72 h, read-out: IC50
  IC50: 0.96 µM
ACHN [7]
  Activity: Active
ACHN [8]
  IC50: 0.21 µM
ACHN [9]
  Activity: Active
OS-RC-2
  IC50: > 100 µM
ACHN [10]
  Activity: Active
ACHN [11]
  Activity: Active
ACHN [12]
  TGI: Active
Peroxiredoxin-1
  Kd: 1.83 µM
Mus musculus [13]
  Activity: Active
ACHN [14]
  Activity: Active
ACHN [15]
  TGI: Active
ACHN [16]
  Activity: Active
ACHN [17]
  Activity: Active
[18]
  Activity: Active
ACHN [19]
  Activity: Active
ACHN [20]
  Activity: 0.23 g
ACHN [21]
  Ratio IC50: 4
[22]
  Activity: Non-Toxic

## CNC(=O)c1cc(Oc2ccc(NC(=O)Nc3ccc(Cl)c(C(F)(F)F)c3)cc2)ccn1 [SORAFENIB]
HK-2
  IC50: 2.6 µM
786-0
  IC50: 13 µM
ACHN [6]; achn
  IC50: Not Active
ACHN [8]
  IC50: 3.3 µM
[23]
  Activity: Non-Toxic
OS-RC-2
  IC50: 14 µM
[24]
  Activity: Toxic
ACHN [25]
  Activity: 0.12 g
